Measurements published in ChEMBL document CHEMBL1629548, “In vitro activities of tigecycline against clinical isolates of Aeromonas, Vibrio, and Salmonella species in Taiwan” (2008).

What was measured:
Aeromonas hydrophila [1] = test: Antimicrobial activity against Aeromonas hydrophila assessed as susceptible isolate by FDA method; type: functional
Procedure, shortened: (§1)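 Susceptibility categories assigned from tigecycline broth microdilution MICs (CLSI method, 0.03–128 μg/ml) using US FDA or EUCAST breakpoints, as named in each line.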

Aeromonas hydrophila [2] = test: Antimicrobial activity against Aeromonas hydrophila assessed as susceptible isolate by EUCAST method; type: functional; procedure, shortened: as §1
Aeromonas hydrophila [3] = test: Antimicrobial activity against Aeromonas hydrophila assessed as intermediate isolate by FDA method; type: functional
Procedure, shortened: (§2)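 Tigecycline MICs for clinical isolates (Taiwan) were determined by broth microdilution over 0.03 to 128 μg/ml. A control strain was included, and its MICs had to fall within the recommended range. Susceptible, intermediate and resistant categories were assigned from the MICs using US FDA and EUCAST breakpoints.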

Aeromonas hydrophila [4] = test: Antimicrobial activity against Aeromonas hydrophila assessed as intermediate isolate by EUCAST method; type: functional; procedure, shortened: as §1
Aeromonas caviae [5] = test: Antimicrobial activity against Aeromonas caviae assessed as susceptible isolate by FDA method; type: functional; procedure, shortened: as §2
Aeromonas caviae [6] = test: Antimicrobial activity against Aeromonas caviae assessed as susceptible isolate by EUCAST method; type: functional; procedure, shortened: as §1
Aeromonas caviae [7] = test: Antimicrobial activity against Aeromonas caviae assessed as intermediate isolate by FDA method; type: functional; procedure, shortened: as §1
Aeromonas caviae [8] = test: Antimicrobial activity against Aeromonas caviae assessed as intermediate isolate by EUCAST method; type: functional; procedure, shortened: as §2
Aeromonas caviae [9] = test: Antimicrobial activity against Aeromonas caviae assessed as resistant isolate by FDA method; type: functional; procedure, shortened: as §2
Aeromonas sobria [10] = test: Antimicrobial activity against Aeromonas sobria assessed as susceptible isolate by FDA method; type: functional; procedure, shortened: as §1
Aeromonas sobria [11] = test: Antimicrobial activity against Aeromonas sobria assessed as susceptible isolate by EUCAST method; type: functional; procedure, shortened: as §1
Aeromonas sobria [12] = test: Antimicrobial activity against Aeromonas sobria assessed as intermediate isolate by FDA method; type: functional; procedure, shortened: as §2
Aeromonas sobria [13] = test: Antimicrobial activity against Aeromonas sobria assessed as intermediate isolate by EUCAST method; type: functional; procedure, shortened: as §1
[14] = Antimicrobial activity against Salmonella serotype Choleraesuis assessed as susceptible isolate by FDA method; type: functional, Salmonella enterica subsp. enterica serovar Choleraesuis; procedure, shortened: as §2
[15] = Antimicrobial activity against Salmonella serotype Choleraesuis assessed as intermediate isolate by FDA method; type: functional, Salmonella enterica subsp. enterica serovar Choleraesuis; procedure, shortened: as §2
[16] = Antimicrobial activity against Salmonella serotype Choleraesuis assessed as intermediate isolate by EUCAST method; type: functional, Salmonella enterica subsp. enterica serovar Choleraesuis; procedure, shortened: as §2
[17] = Antimicrobial activity against Salmonella serotype Choleraesuis assessed as resistant isolate by FDA method; type: functional, Salmonella enterica subsp. enterica serovar Choleraesuis; procedure, shortened: as §2
[18] = Antimicrobial activity against Salmonella serotype Choleraesuis assessed as resistant isolate by EUCAST method; type: functional, Salmonella enterica subsp. enterica serovar Choleraesuis; procedure, shortened: as §2
Salmonella typhimurium [19] = test: Antimicrobial activity against Salmonella serotype Typhimurium assessed as susceptible isolate by FDA method; type: functional, Salmonella enterica subsp. enterica serovar Typhimurium; procedure, shortened: as §1
Salmonella typhimurium [20] = test: Antimicrobial activity against Salmonella serotype Typhimurium assessed as susceptible isolate by EUCAST method; type: functional, Salmonella enterica subsp. enterica serovar Typhimurium; procedure, shortened: as §1
Salmonella typhimurium [21] = test: Antimicrobial activity against Salmonella serotype Typhimurium assessed as intermediate isolate by FDA method; type: functional, Salmonella enterica subsp. enterica serovar Typhimurium; procedure, shortened: as §1
Salmonella typhimurium [22] = test: Antimicrobial activity against Salmonella serotype Typhimurium assessed as intermediate isolate by EUCAST method; type: functional, Salmonella enterica subsp. enterica serovar Typhimurium; procedure, shortened: as §1
Salmonella [23] = test: Antimicrobial activity against Salmonella serogroup O7 assessed as susceptible isolate by FDA method; type: functional; procedure, shortened: as §1
Salmonella [24] = test: Antimicrobial activity against Salmonella serogroup O7 assessed as susceptible isolate by EUCAST method; type: functional; procedure, shortened: as §1
Salmonella [25] = test: Antimicrobial activity against Salmonella serogroup O7 assessed as intermediate isolate by FDA method; type: functional; procedure, shortened: as §1
Salmonella [26] = test: Antimicrobial activity against Salmonella serogroup O7 assessed as intermediate isolate by EUCAST method; type: functional; procedure, shortened: as §1
Salmonella [27] = test: Antimicrobial activity against Salmonella serogroup O8 assessed as susceptible isolate by FDA method; type: functional; procedure, shortened: as §1
Salmonella [28] = test: Antimicrobial activity against Salmonella serogroup O8 assessed as susceptible isolate by EUCAST method; type: functional; procedure, shortened: as §1
Salmonella [29] = test: Antimicrobial activity against Salmonella serogroup O8 assessed as intermediate isolate by FDA method; type: functional; procedure, shortened: as §1
Salmonella [30] = test: Antimicrobial activity against Salmonella serogroup O8 assessed as intermediate isolate by EUCAST method; type: functional; procedure, shortened: as §1
Salmonella [31] = test: Antimicrobial activity against Salmonella serogroup O9 assessed as susceptible isolate by FDA method; type: functional; procedure, shortened: as §1
Salmonella [32] = test: Antimicrobial activity against Salmonella serogroup O9 assessed as susceptible isolate by EUCAST method; type: functional; procedure, shortened: as §1
Salmonella [33] = test: Antimicrobial activity against Salmonella serogroup O9 assessed as intermediate isolate by FDA method; type: functional; procedure, shortened: as §1
Salmonella [34] = test: Antimicrobial activity against Salmonella serogroup O9 assessed as intermediate isolate by EUCAST method; type: functional; procedure, shortened: as §2
Vibrio vulnificus [35] = test: Antimicrobial activity against Vibrio vulnificus assessed as susceptible isolate by FDA method; type: functional; procedure, shortened: as §1
Vibrio vulnificus [36] = test: Antimicrobial activity against Vibrio vulnificus assessed as susceptible isolate by EUCAST method; type: functional; procedure, shortened: as §1
Vibrio vulnificus [37] = test: Antimicrobial activity against Vibrio vulnificus assessed as intermediate isolate by FDA method; type: functional; procedure, shortened: as §1
Vibrio vulnificus [38] = test: Antimicrobial activity against Vibrio vulnificus assessed as intermediate isolate by EUCAST method; type: functional; procedure, shortened: as §2
Vibrio parahaemolyticus [39] = test: Antimicrobial activity against Vibrio parahaemolyticus assessed as susceptible isolate by FDA method; type: functional; procedure, shortened: as §1
Vibrio parahaemolyticus [40] = test: Antimicrobial activity against Vibrio parahaemolyticus assessed as susceptible isolate by EUCAST method; type: functional; procedure, shortened: as §1
Vibrio parahaemolyticus [41] = test: Antimicrobial activity against Vibrio parahaemolyticus assessed as intermediate isolate by FDA method; type: functional; procedure, shortened: as §2
Vibrio parahaemolyticus [42] = test: Antimicrobial activity against Vibrio parahaemolyticus assessed as intermediate isolate by EUCAST method; type: functional; procedure, shortened: as §1
Vibrio cholerae [43] = test: Antimicrobial activity against Vibrio cholerae non-O1 assessed as susceptible isolate by FDA method; type: functional; procedure, shortened: as §2
Vibrio cholerae [44] = test: Antimicrobial activity against Vibrio cholerae non-O1 assessed as susceptible isolate by EUCAST method; type: functional; procedure, shortened: as §2
Vibrio cholerae [45] = test: Antimicrobial activity against Vibrio cholerae non-O1 assessed as intermediate isolate by FDA method; type: functional; procedure, shortened: as §2
Vibrio cholerae [46] = test: Antimicrobial activity against Vibrio cholerae non-O1 assessed as intermediate isolate by EUCAST method; type: functional; procedure, shortened: as §2
Vibrio cholerae [47] = test: Antimicrobial activity against Vibrio cholerae non-O1 assessed as resistant isolate by FDA method; type: functional; procedure, shortened: as §2
Vibrio cholerae [48] = test: Antimicrobial activity against Vibrio cholerae non-O1 assessed as resistant isolate by EUCAST method; type: functional; procedure, shortened: as §2

CN(C)c1cc(NC(=O)CNC(C)(C)C)c(O)c2c1C[C@H]1C[C@H]3[C@H](N(C)C)C(O)=C(C(N)=O)C(=O)[C@@]3(O)C(O)=C1C2=O [TIGECYCLINE]
Activity (Aeromonas hydrophila [1]): 100%
Activity (Aeromonas hydrophila [2]): 98.8%
Activity (Aeromonas hydrophila [3]): 0%
Activity (Aeromonas hydrophila [4]): 1.2%
Activity (Aeromonas caviae [5]): 98.4%
Activity (Aeromonas caviae [6]): 96.8%
Activity (Aeromonas caviae [7]): 1.6%
Activity (Aeromonas caviae [8]): 1.6%
Activity (Aeromonas caviae [9]): 0%
Activity (Aeromonas sobria [10]): 100%
Activity (Aeromonas sobria [11]): 100%
Activity (Aeromonas sobria [12]): 0%
Activity (Aeromonas sobria [13]): 0%
Activity [14]: 100%
Activity [15]: 0%
Activity [16]: 1.6%
Activity [17]: 0%
Activity [18]: 0%
Activity (Salmonella typhimurium [19]): 100%
Activity (Salmonella typhimurium [20]): 98.4%
Activity (Salmonella typhimurium [21]): 0%
Activity (Salmonella typhimurium [22]): 1.6%
Activity (Salmonella [23]): 100%
Activity (Salmonella [24]): 100%
Activity (Salmonella [25]): 0%
Activity (Salmonella [26]): 0%
Activity (Salmonella [27]): 100%
Activity (Salmonella [28]): 100%
Activity (Salmonella [29]): 0%
Activity (Salmonella [30]): 0%
Activity (Salmonella [31]): 100%
Activity (Salmonella [32]): 100%
Activity (Salmonella [33]): 0%
Activity (Salmonella [34]): 0%
Activity (Vibrio vulnificus [35]): 100%
Activity (Vibrio vulnificus [36]): 100%
Activity (Vibrio vulnificus [37]): 0%
Activity (Vibrio vulnificus [38]): 0%
Activity (Vibrio parahaemolyticus [39]): 100%
Activity (Vibrio parahaemolyticus [40]): 100%
Activity (Vibrio parahaemolyticus [41]): 0%
Activity (Vibrio parahaemolyticus [42]): 0%
Activity (Vibrio cholerae [43]): 100%
Activity (Vibrio cholerae [44]): 100%
Activity (Vibrio cholerae [45]): 0%
Activity (Vibrio cholerae [46]): 0%
Activity (Vibrio cholerae [47]): 0%
Activity (Vibrio cholerae [48]): 0%
